B2AR ag: activates human beta-2 adrenergic receptor causing internalization | AID 504454 | response, % (no concentration beside the values) | 340,000 compounds, 0.43% hits | Am2.2-beta2AR cells, FAP receptor internalization, flow cytometry | P07550;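 active means response above a set limit, near 3 SD of response in nonfluorescent compounds, cut at about 42% in these data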
MC4R antag cAMP: blocks human MC4R cAMP signaling | inhibition, % at 6.5 µM | AID 540295 | MC4R-expressing cells, MTII-stimulated cAMP, LANCE TR-FRET | 360,000 compounds, 0.48% hits;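 active means inhibition above its plate's cutoff, the mean of tested wells on that plate plus 3 SD, cut at about 29% in these data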;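 further: 0% = Melanotan II alone and 100% = Melanotan II plus saturating MCL0020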
Target sequence (P32245 whole entry, looked up): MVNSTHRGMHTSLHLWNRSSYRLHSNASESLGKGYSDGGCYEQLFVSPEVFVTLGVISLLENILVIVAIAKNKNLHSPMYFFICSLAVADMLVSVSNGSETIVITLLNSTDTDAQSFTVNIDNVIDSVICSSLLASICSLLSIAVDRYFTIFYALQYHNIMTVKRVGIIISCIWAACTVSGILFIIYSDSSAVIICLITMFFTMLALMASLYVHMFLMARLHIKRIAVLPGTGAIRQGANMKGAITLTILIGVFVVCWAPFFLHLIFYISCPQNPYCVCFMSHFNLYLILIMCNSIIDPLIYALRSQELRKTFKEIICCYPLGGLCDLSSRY
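system = U2OS cells with stable human MC4R expression | also added = Melanotan II challenge after compound preincubation | dosing = one concentration, 6.5 µM nominal | incubation = compound 30 min, challenge 1 h, detection 1 h | measured by = TR-FRET with Eu-cAMP and labeled anti-cAMP, 671 nm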
MC4R barr agon: activates human MC4R beta-arrestin recruitment. U2OS MC4R beta-arrestin complementation, luminescence; percent of melanotan II response, DMSO zero. activation, % at 8.9 µM. 360,000 compounds, 0.98% hits. P32245;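 active means activation above a per-plate cutoff, the mean activation of sample wells on that plate plus 3 SD, cut at about 8% in these data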
TAAR1 ag: human TAAR1 agonism. CHO RD-HGA16 TAAR1, Fluo-8 calcium fluorescence; vehicle wells 0%, saturating PEA agonist 100%. 360,000 compounds, 0.99% hits. activation, % at 3 µM;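 active means activation above the mean activation of all test compounds in the run plus 3 SD, cut at about 38% in these data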
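System: CHO-derived RD-HGA16 cells with stable Gα16 and human TAAR1. Times: 17-24 h plating, Fluo-8 75 min 37 °C, 30 min RT. Measured by: calcium-sensitive Fluo-8 signal, excitation 470-495, emission 515-575 nm. Read-out basis: % activation relative to PEA EC100 response. Control set: DMSO and PEA EC100. Repeats: no replicates (n 1).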
HTR2A ag: mouse HTR2A agonism via beta-arrestin recruitment; CHO-K1 mHTR2A beta-arrestin complementation, luminescence; percent of 30 µM serotonin response; activation, % at 7.6 µM; 360,000 compounds, 0.66% hits; AID 624169;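 active means activation above a run cutoff, the mean activation of all tested compounds plus 3 SD, cut at about 14% in these data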;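 further: 0% = plate median of compound wells and 100% = 30 µM serotonin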
TAAR1 antagonist: antagonists of human TAAR1 | Q96RJ0 | CHO RD-HGA16 TAAR1, Fluo-8 calcium fluorescence, antagonist | inhibition, % at 3 µM | 360,000 compounds, 1.5% hits;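 active means inhibition above a per-plate cutoff, the mean inhibition of test compounds on that plate plus 3 SD, cut at about 49% in these data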;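 further: 0% = DMSO plus EC80 beta-PEA response and 100% = DMSO alone without agonist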
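test system = CHO RD-HGA16 cells bearing hTAAR1 | replication = singlicate | controls = DMSO-only wells and EC80 β-PEA-stimulated wells | reagent = EC80 β-phenethylamine stimulus | read-out basis = percent inhibition of PEA-evoked calcium signal, max/basal emission ratio | schedule = seeding 17-24 h prior, 75-min 37 °C, 30-min RT dye loading | signal = kinetic Fluo-8 calcium fluorescence measurement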
TAAR1 ag conf: confirmation of human TAAR1 agonists; shares compounds with TAAR1 ag; CHO RD-HGA16 TAAR1, Fluo-8 calcium fluorescence; scaled: DMSO 0%, maximal phenethylamine 100%; activation, % at 3 µM; 2,400 compounds, 82% hits;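 active means activation above a cutoff set at the run's mean compound activation plus 3 SD, cut at about 39% in these data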
Ga16 ag counter: nonselective agonism, TAAR1 counter-screen; shares compounds with TAAR1 ag; AID 651787; CHO-Ga16 parental, Fluo-8 calcium fluorescence; normalized to maximal ATP response, DMSO zero; activation, % at 3 µM; 2,400 compounds, 50% hits;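 active means activation above the run cutoff, the mean activation over all tested wells plus 3 SD, cut at about 12% in these data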;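 further: 0% = DMSO wells and 100% = maximal ATP response on the peak over basal ratio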
TAAR1 desensitize: TAAR1 response desensitization, agonist counter-screen; CHO RD-HGA16 hTAAR1, Fluo-8 calcium, beta-PEA response inhibition; 2,400 compounds, 46% hits; inhibition, % at 3 µM; shares compounds with TAAR1 ag; AID 651951;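 active means inhibition above the run cutoff, the mean inhibition of all test compounds plus 3 SD, cut at about 49% in these data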;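 further: beta-PEA stimulus applied at its EC80; loss of beta-PEA calcium signal after compound pretreatment read as receptor desensitization; 0% = DMSO with beta-PEA at EC80 and 100% = DMSO alone without agonist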
Ga16 antag count: counter-screen for TAAR1 agonists: nonselective Ga16 antagonists | inhibition, % at 3 µM | shares compounds with TAAR1 ag | CHO-Ga16 ATP-induced calcium, Fluo-8 fluorescence | 2,400 compounds, 39% hits;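 active means inhibition above the plate's mean compound inhibition plus 3 SD, computed per plate, cut at about 22% in these data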;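 further: 0% = EC80 ATP with DMSO and 100% = DMSO wells without ATP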
An asterisk follows results filed as active. Rows were chosen to be rich in hits. Some 4.3% of all compounds tested hit in one or more screens of this group.

`O=C(NC(=S)NNC(=O)c1cccs1)c1ccc(Br)o1` gave B2AR ag 1, MC4R antag cAMP 4, MC4R barr agon -2, TAAR1 ag 116*, HTR2A ag 4, TAAR1 antagonist 42, TAAR1 ag conf 65*, Ga16 ag counter 46*, TAAR1 desensitize 32 and Ga16 antag count 27*.
`OC(c1ccccc1)(c1ccccc1)C1CCN(CCCOc2cccc(Cl)c2)CC1` gave TAAR1 ag 39*, TAAR1 antagonist 50*, TAAR1 ag conf 42*, Ga16 ag counter 27*, TAAR1 desensitize 48 and Ga16 antag count 49*.
`COc1ccc(S(=O)(=O)Nc2cccc3c2O[C@H](CN(C)C(=O)Nc2ccccc2)[C@@H](C)CN([C@H](C)CO)C3=O)cc1` gave B2AR ag 0, MC4R antag cAMP 5, MC4R barr agon -1, TAAR1 ag 4, HTR2A ag 0 and TAAR1 antagonist 5.
COCCCNCCCCOc1ccc(OCc2ccccc2)cc1 was read as B2AR ag 2, MC4R antag cAMP 1, MC4R barr agon -1, TAAR1 ag 30, HTR2A ag -4 and TAAR1 antagonist 16.
`CN1CCN(/N=C/c2ccc(N(c3ccccc3)c3ccccc3)cc2)CC1` gave B2AR ag 16, MC4R antag cAMP 15, MC4R barr agon 3, TAAR1 ag 73*, HTR2A ag -4, TAAR1 antagonist 50*, TAAR1 ag conf 72*, Ga16 ag counter 28*, TAAR1 desensitize 56* and Ga16 antag count 35*.
`CC(=O)c1ccc(-c2ccccc2C2=CC(=O)CC(C)(C)C2=O)cc1` gave TAAR1 ag -1 and TAAR1 antagonist -3.
For Cc1nnsc1C(=O)Nc1ccc(S(=O)(=O)N2CCCC(C)C2)cc1 (centres undefined) the results were B2AR ag 5, MC4R antag cAMP 5, MC4R barr agon -1, TAAR1 ag 11, HTR2A ag 1 and TAAR1 antagonist -12.
`CN(CCNC(=O)c1ccc(CS(=O)(=O)c2ccc(Br)cc2)o1)CCc1ccccc1` gave B2AR ag -19, MC4R antag cAMP 5, MC4R barr agon -3, TAAR1 ag 53*, HTR2A ag 1, TAAR1 antagonist -19, TAAR1 ag conf 51*, Ga16 ag counter 2, TAAR1 desensitize 14 and Ga16 antag count 10.
`COc1cccc(NC(=O)CN2C(=O)c3cccnc3Oc3ccc(Cl)cc32)c1` gave B2AR ag -5, MC4R antag cAMP 9, MC4R barr agon -1, TAAR1 ag 2, HTR2A ag 4 and TAAR1 antagonist -41.
O=C(C1CCCN(S(=O)(=O)c2cccc3nonc23)C1)N1CCN(c2ccccc2Cl)CC1 (centres undefined) was read as B2AR ag 4, MC4R antag cAMP 7, MC4R barr agon -2, TAAR1 ag 8, HTR2A ag -2 and TAAR1 antagonist 24.
`O=C(C[C@H]1C(=O)N(c2ccc(Br)cc2)C[C@@H]1Cc1ccccc1)Nc1ccccc1` gave MC4R antag cAMP 8, MC4R barr agon 2, TAAR1 ag 0, HTR2A ag 1 and TAAR1 antagonist 8.
For COC(=O)[C@]12CCCCC=C1N(Cc1ccccc1)C(=O)[C@H](CC(=O)NCCc1ccccc1OC)C2 the results were TAAR1 ag 70*, HTR2A ag 0, TAAR1 antagonist 57*, TAAR1 ag conf 91*, Ga16 ag counter 2, TAAR1 desensitize 77* and Ga16 antag count 6.
For O=C(O)CCC(=O)Nc1ccc(-c2nc3ccc(C(=O)c4ccccc4)cc3[nH]2)cc1 the results were B2AR ag 0, MC4R antag cAMP -4, MC4R barr agon -1, TAAR1 ag 15, HTR2A ag 2 and TAAR1 antagonist -3.
Cc1c(NCc2cc(Cl)ccc2O)c(=O)n(-c2ccccc2)n1C was read as B2AR ag -1, MC4R antag cAMP 1, MC4R barr agon -1, TAAR1 ag 50*, HTR2A ag -4, TAAR1 antagonist 26, TAAR1 ag conf 25, Ga16 ag counter 6, TAAR1 desensitize 24 and Ga16 antag count 13.
For Cc1c(C(=O)NCCc2ccccc2)oc2ccc(S(=O)(=O)N3CCC4(CC3)OCCO4)cc12 the results were B2AR ag 9, MC4R antag cAMP 7, MC4R barr agon -3, TAAR1 ag 93*, HTR2A ag 0, TAAR1 antagonist 77*, TAAR1 ag conf 92*, Ga16 ag counter 12*, TAAR1 desensitize 89* and Ga16 antag count 36*.
CCOC(=O)C(NC(=O)CC)(N1CCc2ccccc2C1)C(F)(F)F (centres undefined) was read as B2AR ag -4, MC4R antag cAMP 2, MC4R barr agon -2, TAAR1 ag 93*, HTR2A ag 0, TAAR1 antagonist 96*, TAAR1 ag conf 111*, Ga16 ag counter 1, TAAR1 desensitize 98* and Ga16 antag count 10.
